# Reference: article PMC5771842 (Nature chemical biology, 2018)
# Entries after “also recorded” stand apart in the source; their conditions may differ.
# Experiments:
# [1] = tested on: CEM 1A2 tat/rev++ T-cells; assay: HIV cytoprotection assay; assay type: cell-based, human; details: CEM 1A2 T cells
# [2] = tested on: MC99IIIBΔTat-Rev HIV-1; assay: HIV cytoprotection assay; assay type: cell-based; details: CEM 1A2 tat/rev++ cells
# In short: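 CEM 1A2 tat/rev++ cells, which die on HIV infection, grown in RPMI-1640 with 20% FBS, bicarbonate and antibiotic-antimycotic at 37°C, 5% CO2; 12,500 cells/well. Test compound added in DMSO, then HIV-1 MC99IIIBΔTat-Rev; 4-day incubation. MTT added for 1–2 h, formazan dissolved in DMSO, absorbance read at 590 nm. Triplicate per dose; infected, uninfected, media-only and AZT controls. IC50/CC50 estimated by eye.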
substance,measurement,setting,value
divamide C [Compound 3],"cytotoxicity, in words",[1],neither cytotoxic nor anti-HIV activities
same,"anti-HIV activity (cytoprotection), in words",[2],essentially inactive; also recorded: neither cytotoxic nor anti-HIV activities; also recorded: lacked any detectable cytoprotection
